Bioassay records: PubChem, The Scripps Research Institute Molecular Screening Center
M5 ag – CHRM5 agonism in calcium assay; CHO-K1 hM5 cells, Fluo-8 calcium fluorescence; 0% DMSO wells, 100% maximal acetylcholine response; activation, % at 3 µM; hit rate 0.19% among 360,000;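 active = activation above the run's mean over test compounds plus 3 SD, cut at about 23% in these data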;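 also: signal is peak over basal fluorescence ratio across the kinetic read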
Target sequence (P08912 whole entry, looked up): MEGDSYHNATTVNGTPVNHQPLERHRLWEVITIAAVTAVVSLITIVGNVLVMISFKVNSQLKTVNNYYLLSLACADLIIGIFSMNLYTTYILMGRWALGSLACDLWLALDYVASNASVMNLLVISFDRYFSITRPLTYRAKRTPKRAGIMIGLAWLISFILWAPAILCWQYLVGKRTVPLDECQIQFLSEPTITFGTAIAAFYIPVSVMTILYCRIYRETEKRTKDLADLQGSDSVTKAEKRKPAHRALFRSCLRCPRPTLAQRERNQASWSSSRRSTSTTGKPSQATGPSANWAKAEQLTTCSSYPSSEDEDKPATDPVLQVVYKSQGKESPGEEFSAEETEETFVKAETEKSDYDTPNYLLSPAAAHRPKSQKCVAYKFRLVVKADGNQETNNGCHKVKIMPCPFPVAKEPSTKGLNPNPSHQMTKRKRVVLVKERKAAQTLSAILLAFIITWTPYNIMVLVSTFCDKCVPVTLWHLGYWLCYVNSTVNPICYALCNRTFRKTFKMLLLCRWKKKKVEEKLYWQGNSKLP
CHRM5 PAM – potentiates acetylcholine response at human M5 receptor; activation, % at 3 µM; hit rate 0.3% among 360,000; CHO-K1 hM5, Fluo-8 calcium, ACh EC20 PAM; 0% = ACh EC20, 100% = ACh EC100; P08912;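 active = activation above the run cutoff, the mean activation of all test compounds plus 3 SD, cut at about 18% in these data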
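Probe or stimulus: acetylcholine, EC20 level; Assay system: human M5 receptor in CHO-K1 cells; Schedule: compound preincubation 140 s before EC20 acetylcholine addition; Technique: intracellular calcium via Fluo-8 fluorescence; Dosing: single-point, 3 µM nominal; Read-out basis: percent activation from peak-over-basal fluorescence ratio, scaled EC20-to-EC100 acetylcholine; Repeats: one well per compound, no replicates.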
M4 PAM – CHRM4 positive allosteric modulation; CHO-K1 hM4/Gqi5, Fluo-8 calcium fluorescence, ACh EC20; 0% = ACh EC20, 100% = maximal ACh; activation, % at 3 µM; hit rate 0.4% among 360,000;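 active = activation above its plate's cutoff, the mean activation of sample wells plus 3 SD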
CHRM4 antagonist – antagonists of human muscarinic M4 receptor (CHRM4). P08173. CHO-hM4 cells, ACh EC80, Fluo-8 calcium fluorescence. inhibition, % at 3 µM. hit rate 0.73% among 360,000. AID 624125;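 active = inhibition above its plate's cutoff, the mean inhibition of sample wells plus 3 SD, cut at about 27% in these data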
CHRM5 antagonist – CHRM5 antagonism in calcium assay. P08912. CHO-hM5 cells, Fluo-8 calcium fluorescence, ACh EC80. inhibition, % at 3 µM. hit rate 0.59% among 360,000. AID 624040;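 active = inhibition above a per-plate cutoff, the mean of that plate's test compounds plus 3 SD, cut at about 27% in these data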
M4 ag – CHRM4 agonism in calcium assay. activation, % at 3 µM. hit rate 0.14% among 360,000. CHO-K1 hM4/Gqi5, Fluo-8 calcium fluorescence; vehicle 0%, full acetylcholine response 100%. AID 624127;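 active = activation above the run mean over all test wells plus 3 SD, cut at about 32% in these data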;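 also: peak over basal fluorescence ratio per well then scaled between controls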
Large screens that a line does not name were inactive. Compounds with a hit are over-represented: about 1.8% of the library has one in this group of screens.

CCCN1C(=O)/C(=C/c2ccc(N3CCOCC3)cc2)NC1=S	none
Cc1ccc(S(=O)(=O)N2c3ccccc3OCC2C(C)(C)C)cc1 (configuration not stated)	CHRM5 PAM 21
COCc1nc2sc3c(c2c(=O)[nH]1)CCCC3	none
C(=Cc1c[nH]c2ccccc12)c1ccc2ccccc2n1	M4 ag 35.9
CC1(C)Cc2c(ccc3ccccc23)C2=C(C(=O)N3CCCC3)C(=O)C(=O)N21	M4 PAM 18
Cc1nn(CC(=O)NC(=O)c2ccccc2)c(C)c1[N+](=O)[O-]	M4 PAM 23
COCCNC(=O)C1(C)CCCN(C(=O)c2c(-c3ccccc3)noc2C)C1 (configuration not stated)	none
CC(=O)Nc1ccc(N2C(=O)c3cccc4c(O)ccc(c34)C2=O)cc1	M5 ag 64, CHRM4 antagonist 29, CHRM5 antagonist 28, M4 ag 147
COc1cc(C2c3cc4c(cc3C(O)C3COCC23)OCO4)cc(OC)c1OC (configuration not stated)	none
O=C1[C@H]2CCCC[C@H]2C(=O)N1CCCCN1CCN(c2nsc3ccccc23)CC1	none
CCOC(=O)C1CCN(c2nc3ccccc3nc2C(C#N)C(=O)OC(C)C)CC1 (configuration not stated)	none
COC(=O)c1ccc2c(c1)C(C)(C)C(/C=C/c1ccc(O)cc1)=[N+]2C	none
C=CC[C@@H](CC(=O)N[C@@H](CO)Cc1ccccc1)C(=O)N[C@@H](C)COC(=O)[C@@H](CC=C)Cc1ccc(F)cc1	none
CCN(CC)CCNc1nc2c(c(=O)[nH]c(=O)n2C)n1CC(O)COc1ccc(Cl)cc1Cl (configuration not stated)	none
Cc1cccn2c(=O)c(/C=C(\C#N)C(N)=O)c(N3CCN(Cc4ccc5c(c4)OCO5)CC3)nc12	CHRM4 antagonist 40
CC1CCCCN1CC(=O)NC(c1ccccc1)c1ccccc1 (configuration not stated)	none
CCN1C(=O)/C(=C/C=C2/SCCN2C)SC1=S	none
O=C(Cn1c(=O)sc2ccccc21)Nc1ccc(O)cc1	M4 PAM 24
Cc1c(C(=O)N2CCN(c3ccccn3)CC2)oc2c1C(=O)CC(C)(C)C2	none
O=C(Nc1ccc(OC(F)(F)F)cc1)c1cccc(-n2cnnn2)c1	none
Brc1ccccc1OCCCCn1cnc2ccccc21	CHRM5 antagonist 29.4
CCCCc1c(-c2ccc(F)cc2)ncn1CCc1ccccc1OC	none
O=C(NNC(=O)c1cc2cc3ccccc3nc2s1)c1cccc(Cl)c1	M4 PAM 29.8
O=C(Cn1nc([N+](=O)[O-])nc1Br)NC(c1ccccc1)c1ccccc1	CHRM4 antagonist 30
COC(=O)NNC(=O)C12CC3CC(CC(C3)C1)C2	none
O=[N+]([O-])c1ccc2c(c1)Cc1cc(F)ccc1-2	none
CCOC(=O)C1=C(C)N(CCCC(=O)O)C(=O)NC1c1ccccc1 (configuration not stated)	none
COC(=O)c1ccc(CN2CCN(C3CCCCC3)C(CCO)C2)cc1 (configuration not stated)	CHRM4 antagonist 60
COc1ccc(OC)c(NC(=O)CSc2nnc3ccc(-c4ccncc4)nn23)c1	none
CC1CCCCN1CC(=O)Nc1ccc(N2CCCCCC2)cc1 (configuration not stated)	none
CCOC(=O)C(Cc1c[nH]c2ccc([N+](=O)[O-])cc12)(NC(C)=O)C(=O)OCC	none
CCOC(=O)C1(Cc2ccccc2Cl)CCN(C(=O)CCn2ccnc2C)CC1	none
Cc1ccc(Cl)cc1N1C(=O)CC(Sc2ncccn2)C1=O (configuration not stated)	none
O=C(Nc1ccccc1)Nc1csc2ccccc12	CHRM5 antagonist 29.3
COc1ccccc1C(CNC(=O)c1cccc(S(=O)(=O)N2c3ccccc3CC2C)c1)N(C)C (configuration not stated)	CHRM5 antagonist 77.8
COc1cccc(S(=O)(=O)Nc2ccc3c(c2)C(=O)N(C)C[C@H](OC)[C@H](C)CN[C@@H](C)CO3)c1	none
CC(=C/c1ccc(C(C)C)cc1)/C=N/NC(=O)Cn1nnnc1N	CHRM5 antagonist 30.5
CC(=O)c1cccc(NC(=O)COC(=O)Cc2ccc(Cl)cc2)c1	none
COc1ccc(NC(=O)c2cc(S(=O)(=O)Nc3ccc(OC)cc3)cs2)cc1	none
O=C(CC(c1ccccc1O)N1CCCCC1)N1CCCCC1 (configuration not stated)	CHRM4 antagonist 77.9
O=C(NC1CCN(Cc2ccccc2)CC1)c1cncc(Br)c1	none
CCOC(=O)/C(=C/c1ccc(Cl)cc1)NC(=O)c1ccco1	M4 PAM 23.5
Clc1cccc(-c2ccc(-c3nc4ccccn4c3NCc3ccccc3)cc2)c1	CHRM4 antagonist 29.4
COc1cc([C@@H]2c3cc4c(cc3[C@H](O)[C@H]3COC(=O)[C@H]23)OCO4)cc(OC)c1OC	CHRM4 antagonist 55
O=C(COC(=O)Cn1cc(C(F)(F)F)ccc1=O)Nc1ccc(Br)cc1F	none
O=C(CCCl)N1c2ccccc2C=Cc2ccccc21	none
COC(=O)C1=C(C)NC2=C(C(=O)CCC2)C1c1ccc(-c2ccsc2C(=O)OC)o1 (configuration not stated)	M4 ag 37
CCC(C)NC(=O)c1ccc(N2CC3CC(C2)c2cccc(=O)n2C3)c(NC(=O)c2c(F)cccc2F)c1 (configuration not stated)	none
S=c1nc[nH]c2c1ncn2C1CCCO1 (configuration not stated)	CHRM5 PAM 19
CCCCNC(=O)c1sc(=S)n2c1[nH]c(=O)c1ccc(C(=O)NCCc3ccc(OC)c(OC)c3)cc12	CHRM5 PAM 24.6
CCc1ccc(-c2csc(NC(=O)C3CC(=O)N(c4ccc5c(c4)OCCO5)C3)n2)cc1 (configuration not stated)	M4 PAM 30
CCc1nc2ccc(C(=O)N3CCN(C)CC3)cn2c1N(C)CCC(C)C	none
O=C(CSc1ncnc2[nH]ncc12)Nc1nc(-c2ccc(F)c(F)c2)cs1	CHRM4 antagonist 31.3
O=C(NNc1ccccc1)Nc1cc(Cl)ccc1Cl	CHRM5 PAM 19
CCN(CC)S(=O)(=O)c1ccc(Oc2ccccc2)c(N)c1	none
CC(C)(C)c1ccc(CC(=O)N2CCC2(C)C(=O)NCCC#N)cc1 (configuration not stated)	none
O=C(Nc1ccc(Cl)c(Cl)c1)Nc1ccccc1NS(=O)(=O)c1cccs1	CHRM5 antagonist 30.1
CCC(=O)N1CCC(C)(C(=O)Nc2ccc3c(c2)OCO3)C1 (configuration not stated)	none
CCCCN(C(=O)CCC(=O)Nc1cc(C)on1)C(C(=O)NC1CCCC1)c1ccccc1C (configuration not stated)	none
